High-throughput results: PubChem, several laboratories
NTR1 agonist – agonists of human neurotensin receptor NTR1; 330,000 tested, 0.17% active; P30989; activation, % at 20 µM; NTR1-U2OS beta-arrestin-GFP spot imaging, agonist mode;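 active means activation at or above 40% of the spot to cytoplasm intensity ratio, with at least 20 cells analyzed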
Exocytosis inh – lytic granule exocytosis inhibition; inhibition, % at 10 µM; AID 651702; 360,000 tested, 0.66% active; TALL-104 LAMP-1 surface exposure, flow cytometry; cells stimulated with thapsigargin and PMA;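 active means inhibition above about 55%, limit read from the data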
HGIII-sPLA2 inh – Blocks human group III sPLA2 activity | AID 743126 | QFRET BODIPY PC-A2 liposome hydrolysis, fluorescence | Q9NZ20 | inhibition, % at 12.2 µM | 370,000 tested, 0.56% active;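 active means inhibition above mean plus 3 SD of compounds lying within the high and low control bounds, cut at about 19% in these data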
Bfl-1 A1 inh – inhibitors of the anti-apoptotic protein A1, read as caspase activation; caspase activation, % (concentration not given with the values); 330,000 tested, 0.066% active; MEF A1-2A-BIM cells, Caspase-Glo 3/7 luminescence, 3 h; percent of clofoctol response, vehicle zero; AID 2462;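 active means over half of replicate activation scores above 10%, or exactly half above 10 with the replicate mean above 10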
MC4R ag barr – human MC4R agonism via beta-arrestin; 360,000 tested, 0.98% active; AID 540308; U2OS MC4R beta-arrestin complementation, luminescence; percent of melanotan II response, DMSO zero; activation, % at 8.9 µM; P32245;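 active means activation above a per-plate cutoff, the mean activation of sample wells on that plate plus 3 SD, cut at about 8% in these data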
MC4R antag cAMP – antagonists of human melanocortin 4 receptor (MC4R). inhibition, % at 6.5 µM. P32245. AID 540295. MC4R-expressing cells, MTII-stimulated cAMP, LANCE TR-FRET. 360,000 tested, 0.48% active;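 active means inhibition above its plate's cutoff, the mean of tested wells on that plate plus 3 SD, cut at about 29% in these data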
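Material: U2OS-MC4R stable cell line | Reagent: Melanotan II challenge after compound preincubation | Doses: One concentration, 6.5 µM nominal | Incubation: 30-min compound preincubation, 1-h Melanotan II challenge, 1-h detection, room temperature | Signal: TR-FRET cAMP assay | Replicates: One well per compound, no replicates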
cAMP nonselect – nonselective cAMP signaling inhibitor, MC4R antagonist counter-screen; AID 602193; parental U2OS, forskolin cAMP, LANCE TR-FRET; shares compounds with MC4R antag cAMP; 1,600 tested, 26% active; inhibition, % at 6.5 µM;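 active means mean inhibition over triplicates above the low-control well mean plus 3 SD, set per campaign, cut at about 13% in these data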;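 further: signal is single emission at 671 nm which falls as cellular cAMP rises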
MC4R antag conf – human MC4R cAMP antagonism confirmation. shares compounds with MC4R antag cAMP. MC4R-expressing cells, MTII-stimulated cAMP, TR-FRET. inhibition, % at 6.5 µM. 1,600 tested, 27% active. AID 602195; in the data active means inhibition above about 29%
MC4R barr conf – human MC4R beta-arrestin agonism confirmation; shares compounds with MC4R ag barr; U2OS MC4R beta-arrestin recruitment, luminescence; scaled DMSO 0%, Melanotan II 100%; activation, % at 8.9 µM; 2,400 tested, 31% active;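 active means mean activation across replicates above the hit cutoff set in the earlier primary screen, cut at about 8% in these data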
MOR DOR agonist – OPRM1-OPRD1 heterodimer agonism counter-screen | shares compounds with MC4R ag barr | activation, % at 9.2 µM | AID 602194 | U2OS PathHunter beta-arrestin, beta-gal luminescence; percent of deltorphin B response, DMSO zero | 2,400 tested, 5.8% active;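 active means mean activation across replicates exceeds the hit threshold derived in the earlier primary screen, cut at about 18% in these data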
Target sequence (P35372 whole entry, looked up): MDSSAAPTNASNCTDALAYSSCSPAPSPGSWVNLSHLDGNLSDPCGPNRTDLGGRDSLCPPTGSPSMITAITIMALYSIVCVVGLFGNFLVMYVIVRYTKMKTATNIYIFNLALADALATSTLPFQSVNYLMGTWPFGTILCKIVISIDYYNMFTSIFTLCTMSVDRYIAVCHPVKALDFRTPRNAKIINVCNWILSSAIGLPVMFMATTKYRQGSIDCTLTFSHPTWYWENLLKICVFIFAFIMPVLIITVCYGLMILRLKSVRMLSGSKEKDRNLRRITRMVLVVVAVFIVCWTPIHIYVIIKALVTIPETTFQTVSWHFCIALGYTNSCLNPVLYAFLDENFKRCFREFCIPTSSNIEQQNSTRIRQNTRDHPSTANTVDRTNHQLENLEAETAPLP
Target sequence (P41143 whole entry, looked up): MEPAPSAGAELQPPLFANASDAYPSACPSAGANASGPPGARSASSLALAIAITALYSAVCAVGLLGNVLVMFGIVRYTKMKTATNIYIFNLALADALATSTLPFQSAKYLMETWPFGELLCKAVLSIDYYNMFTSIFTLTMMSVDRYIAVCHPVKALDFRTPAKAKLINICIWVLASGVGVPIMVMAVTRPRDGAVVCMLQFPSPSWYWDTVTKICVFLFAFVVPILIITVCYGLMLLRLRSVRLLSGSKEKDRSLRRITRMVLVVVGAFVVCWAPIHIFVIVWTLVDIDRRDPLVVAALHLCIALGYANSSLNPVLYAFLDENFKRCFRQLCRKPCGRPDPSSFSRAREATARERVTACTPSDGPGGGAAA
Exocytosis CP01 – lytic granule exocytosis inhibition. shares compounds with Exocytosis inh. TALL-104 cells, LAMP-1 externalization, flow cytometry; stimulated with PMA plus thapsigargin. inhibition, % at 10 µM. 1,500 tested, 11% active; in the data active means inhibition above about 60%
Hits are given with their value; - = inactive; . = not tested or not shown; ! = repeats disagree. A selection: hits, their analogues and other compounds. The true share with any hit is near 2.5%.

SMILES | NTR1 agonist | Exocytosis inh | HGIII-sPLA2 inh | Bfl-1 A1 inh | MC4R ag barr | MC4R antag cAMP | cAMP nonselect | MC4R antag conf | MC4R barr conf | MOR DOR agonist | others
CCOC(=O)c1cc(-c2csc(N/N=C/c3ccccc3Cl)n2)on1 | - | - | - | - | 22 | 40 | 14 | 71 | 13 | -
CCCCCCNc1nc(-c2ccc(OC)cc2)c(CCC(=O)O)s1 | - | - | - | - | - | 30 | - | - | . | .
Clc1ccccc1-c1ccc2ncnc(NCc3ccc4c(c3)OCO4)c2c1 | - | - | - | - | - | - | . | . | . | .
CCOc1ccc(CCN2CN(C3CCCCC3)CNC2=S)cc1OCC | - | - | - | - | - | - | . | . | . | .
CCCCCCCCCCCCCCCC[n+]1cccc(C(=O)N(CC)CC)c1 | - | - | - | - | 13 | 29! | - | 50 | 23 | -
C=CCn1nnnc1-c1cccc(Cl)c1 | - | - | - | - | - | 34 | - | - | . | .
COC(=O)c1ccc(N2CCN(C)CC2)c(NC(=O)c2sc3ccccc3c2Cl)c1 | . | 78 | - | - | - | 31 | - | - | . | . | Exocytosis CP01=91
NS(=O)(=O)c1ccc(NC(=O)COC(=O)CSc2n[nH]c(-c3ccccc3)n2)cc1 | - | - | - | - | - | 39 | - | - | . | .
C=CCn1c(=NC(=O)c2sc3ccccc3c2Cl)sc2cc(S(N)(=O)=O)ccc21 | - | - | . | - | 16 | 33 | - | - | - | -
Cc1cccc(C)c1-n1cccc1/C=C1\SC(=S)N(c2cccc(C(=O)O)c2)C1=O | - | - | - | - | 20 | 37 | - | - | 20 | -
C[C@H](O)[C@@H]1CN2CCc3ccc(-c4ccc5c(c4)OCO5)cc3[C@@H]2C[C@@H]1N(C)Cc1cc(Cl)cc(Cl)c1 | . | . | - | . | . | . | . | . | . | .
Nc1c(S(=O)(=O)c2ccccc2)c2nc3ccccc3nc2n1/N=C/c1cccc(O)c1 | - | - | - | - | 17 | 35 | - | - | 10 | -
COc1ccc(/C=N/NC(=O)c2nc(Cl)c(Cl)c(N)c2Cl)cc1COc1ccccc1F | - | - | - | - | - | - | . | . | . | .
COC(=O)CSc1nnc(-c2ccc(S(=O)(=O)N3CCCC3)cc2)o1 | - | - | - | - | - | 34 | 14 | - | . | .
COC(=O)C1=C(C)N(C)C(=NCc2ccc3c(c2)OCO3)NC1c1cccc(F)c1 (stereo not given) | . | . | - | . | . | . | . | . | . | .
C[C@@H]1CN([C@@H](C)CO)C(=O)CCCn2cc(nn2)CO[C@H]1CN(C)C(=O)c1ccc2ccn(C)c2c1 | . | - | - | . | - | - | . | . | . | .
CC(C)Oc1ccc(CSc2ncn[nH]2)cc1 | - | - | - | - | - | - | . | . | . | .
Cn1cnnc1SCC(=O)Nc1sc2c(c1C#N)CCCCC2 | - | - | - | - | - | - | . | . | . | .
CC(O)CC(=O)OC[C@]12CC[C@H]3[C@@](C)(CC[C@H]4C(C)(C)CCC[C@]34C)[C@@H]1CC(C1=CC(=O)OC1O)O2 (stereo not given in full) | . | 56 | - | . | 16 | 33 | - | - | 24 | -
Cc1ccccc1NC(=O)NCCc1nc2ccccc2[nH]1 | - | - | - | - | - | - | . | . | . | .
COc1ccc(-c2c(C)nc(N)nc2-c2ccc(OC)cc2O)cc1 | - | - | - | - | - | - | . | . | . | .
CN1CCN(C(=O)c2cc(S(=O)(=O)Nc3ccccc3F)c(Cl)cc2Cl)CC1 | - | - | - | - | - | 34.8 | - | - | . | .
COc1ccc(-c2oc3ccc(N4CCOCC4)cc3c2C#CC2(O)CCCCC2)cc1 | - | - | - | - | 19 | 33 | - | - | 15 | -
Cc1ccc(C(=O)CC(C(=O)O)P(=O)(c2ccccc2)c2ccccc2)cc1 (stereo not given) | - | - | - | - | - | - | . | . | . | .
CCOC(=O)CS(=O)(=O)c1nc(-c2ccc(F)cc2)cc(C(F)(F)F)n1 | - | 95.8 | . | - | - | 32.4 | - | - | . | .
SMILES | NTR1 agonist | Exocytosis inh | HGIII-sPLA2 inh | Bfl-1 A1 inh | MC4R ag barr | MC4R antag cAMP | cAMP nonselect | MC4R antag conf | MC4R barr conf | MOR DOR agonist | others
CC(C)(C)SCCNC(=O)c1ccc(CN2CCc3ccccc3C2)cc1 | - | - | - | - | - | - | . | . | . | .
CN(C)c1ccc(/C=C2/C[N+](C)(C)C/C(=C/c3ccc(N(C)C)cc3)C2=O)cc1 | . | - | - | . | - | - | . | . | . | .
Cc1cc(C(=O)Nc2cc(C)n(Cc3ccc(Cl)cc3)n2)no1 | - | - | - | - | - | - | . | . | . | .
CC(=O)n1cc(N(C(=O)CCl)c2ccc(Cl)cc2)c2ccccc21 | - | - | . | - | 13 | 42 | - | 52 | - | 51
Cc1ccc(OCc2cc(C(=O)NC3CCCCC3)no2)cn1 | - | - | - | . | - | - | . | . | . | .
Cc1ccc2nc(-c3ccc(NC(=O)CSc4nccc(=O)[nH]4)cc3)sc2c1 | - | - | - | - | - | - | . | . | . | .
COc1ccc2[nH]c(C(=O)Nc3ccc(F)cc3Br)cc2c1 | - | - | - | - | 26 | 29 | 21 | - | - | -
Cc1cc(C)c(C#N)c(SCC(=O)Nc2cccc(S(=O)(=O)N3CCCC3)c2)n1 | - | - | - | . | 10.0 | 32 | 45 | 82 | - | -
Cc1ccc(NC(=O)c2nc(S(=O)(=O)Cc3ccccc3C)ncc2Cl)cc1C | - | - | - | - | - | 32 | 30 | - | . | .
C#CCN1CC(N(C)CCCO)CS1(=O)=O (stereo not given) | . | . | - | . | . | . | . | . | . | .
NNC(=O)C1CCN(S(=O)(=O)c2ccc(Cl)cc2)CC1 | - | - | - | - | - | - | . | . | . | .
CCCNC(=O)c1ccc(N2CCC3(CC2)CC(c2ccccc2)=NO3)c(NC(=O)c2ccco2)c1 | - | - | - | - | - | 33 | - | - | . | .
Cc1onc(C(=O)N2CCN(C(c3ccc(F)cc3)c3ccc(F)cc3)CC2)c1[N+](=O)[O-] | . | . | - | . | . | . | . | . | . | .
CCCCNc1c(-c2cccc(-c3cc(C(C)=O)cs3)c2)nc2cc(C)ccn12 | - | - | - | - | 11 | 36 | - | - | 9.5 | -
COc1ccc(Cl)cc1-c1n[nH]c(=S)o1 | - | - | - | - | - | 72 | 45 | 78 | . | .
